PG9 binder: binders of HIV-1 gp120 antibody PG9, primary screen, biochemical, TR-FRET; HIV-1 gp120 / PG9 antibody interaction; TR-FRET gp120-PG9 antibody binding; inhibition, % at 6.7 µM; 0.43% of 360,000 active; AID 624416, 2012; in the data active = inhibition above about 8.5%
rCAG RNA binder: binders of r(CAG) RNA repeats, primary screen, biochemical, fluorescence; r(CAG) RNA repeat, TO-PRO-1 dye displacement fluorescence; inhibition, % at 3 µM; 1.3% of 370,000 active; AID 651821, 2012;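 active = inhibition above the plate cutoff, the mean of all test compounds on that plate plus 3 SD, cut at about 35% in these data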;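 also: 0% = DMSO alone and 100% = 100 µM mitoxantrone as full dye displacement; higher means more dye released from RNA so lower well fluorescence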
NR2E3 ag-1: inhibitors of NR2E3-RetCOR corepressor binding, primary screen, NR2E3 agonist project, biochemical, TR-FRET, GST-NR2E3, biotin-RetCOR; Photoreceptor-specific nuclear receptor (Homo sapiens), Q9Y5X4; 1536-well; inhibition of corepressor binding, % at 4.78 µM; 0.12% of 320,000 active; AID 2300, 2010;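 active = percent inhibition above the cutoff of mean plus 3 SD of all tested compounds, set per screening campaign, cut at about 20% in these data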;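 also: 0% = DMSO wells and 100% = biotin wells as full block of FRET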
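System: GST-tagged NR2E3 plus biotinylated RetCOR corepressor; Buffer or medium: pH 7.5 Tris-based buffer; Probe or stimulus: RetCOR corepressor, biotinylated, 7 nM; Doses: compound at 4.8 µM, single dose; Schedule: 5 h incubation at 4 °C; Technique: time-resolved FRET; Evaluation: percent inhibition of TR-FRET ratio; Replication: one well per compound, singlicate testing.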
NR1D1 modulator: modulators of Rev-erb alpha DNA binding, primary screen, biochemical, FITC-DNA, fluorescence polarization, uHTS; Nuclear receptor subfamily 1 group D member 1 (Homo sapiens), P20393; 0.79% of 370,000 active; activity, % at 10 µM; Rev-erbα–FITC-DNA binding, 90 min;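 active = activity above about 14%, limit read from the data; passing the limit was not always enough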;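 also: 0% = DMSO wells with 35 nM protein and 100% = DMSO wells with 750 nM protein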
Target sequence (P20393 whole entry, looked up): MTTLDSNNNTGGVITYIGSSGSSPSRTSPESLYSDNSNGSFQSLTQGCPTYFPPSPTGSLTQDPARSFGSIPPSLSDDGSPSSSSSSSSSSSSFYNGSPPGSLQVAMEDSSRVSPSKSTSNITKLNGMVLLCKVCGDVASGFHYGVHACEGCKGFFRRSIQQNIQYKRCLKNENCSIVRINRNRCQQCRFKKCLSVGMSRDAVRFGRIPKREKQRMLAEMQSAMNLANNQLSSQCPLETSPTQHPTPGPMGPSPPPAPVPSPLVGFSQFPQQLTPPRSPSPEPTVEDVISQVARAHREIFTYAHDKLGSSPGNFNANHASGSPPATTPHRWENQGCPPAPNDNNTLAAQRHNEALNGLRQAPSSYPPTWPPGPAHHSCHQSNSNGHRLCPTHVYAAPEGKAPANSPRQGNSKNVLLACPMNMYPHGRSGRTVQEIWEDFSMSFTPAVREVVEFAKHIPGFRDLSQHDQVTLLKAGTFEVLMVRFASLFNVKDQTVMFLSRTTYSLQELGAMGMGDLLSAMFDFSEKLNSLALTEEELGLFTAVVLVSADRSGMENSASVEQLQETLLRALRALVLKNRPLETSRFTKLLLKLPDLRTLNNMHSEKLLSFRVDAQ
NR2E3 ag-2: NR2E3 agonists in two-hybrid cells, primary screen, cell-based, luminescence, CHO-S, Gal4-NCOR/VP16-NR2E3; Photoreceptor-specific nuclear receptor (Homo sapiens), Q9Y5X4; luciferase; inhibition of corepressor binding, % at 3.98 µM; 0.35% of 360,000 active; AID 602229, 2012;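 active = inhibition above the mean of all tested compounds plus 3 SD, cut at about 70% in these data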;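 also: 0% = DMSO with NR2E3 transfected cells and 100% = cells lacking NR2E3 construct; higher means lower luciferase signal from less NR2E3 corepressor binding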
NR2E3 ag confirm-1: NR2E3 agonists, confirmation, biochemical, TR-FRET; shares compounds with NR2E3 ag-1; cell-free NR2E3 corepressor release, 5 h; activation (reported as inhibition), % at 3.98 µM; 39% of 360 active; in the data active = activation above about 20%
PPARg-NCOR2 ctr: agonists of PPARg-NCOR2 corepressor interaction, counter-screen for NR2E3 agonist project, biochemical, TR-FRET | shares compounds with NR2E3 ag-1 | 45% of 360 active | TR-FRET PPARg-NCOR2 coregulator interaction | inhibition, % at 3.98 µM; in the data active = inhibition above about 20%;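 also: 0% = DMSO vehicle and 100% = wells without protein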
NR2E3 ag confirm-2: NR2E3 agonist confirmation in cells, cell-based, luminescence, CHO-S two-hybrid; inhibition, % at 3.98 µM; 51% of 2,300 active; AID 624378, 2012; shares compounds with NR2E3 ag-2; CHO-S mammalian two-hybrid NR2E3-NCOR, luciferase luminescence;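 active = average inhibition above a cutoff equal to the mean inhibition of all tested compounds plus one SD, cut at about 70% in these data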;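 also: 0% = DMSO in NR2E3 cells and 100% = DMSO in cells lacking NR2E3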
GAL4-VP16 luc: GAL4-VP16 reporter modulators, confirmation, counter-screen for NR2E3 agonist project, cell-based, luminescence, CHO-S, high throughput; shares compounds with NR2E3 ag-2; 29% of 2,300 active; inhibition, % at 3.98 µM; CHO-S GAL4-VP16 luciferase reporter; AID 624379, 2012;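 active = mean inhibition above a cutoff equal to the average over all tested compounds plus one standard deviation, cut at about 70% in these data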;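 also: luciferase from a UAS reporter driven by GAL4-VP16 transactivation; 0% = DMSO with VP16-transfected cells and 100% = DMSO with cells lacking VP16; higher means less reporter light so more repression of VP16 activity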
PG9 bind confirm: binders of anti-gp120 antibody PG9, confirmation, biochemical, TR-FRET; shares compounds with PG9 binder; TR-FRET PG9 antibody binding; AID 651571, 2012; inhibition, % at 6.7 µM; 90% of 1,500 active; in the data active = inhibition above about 9%
PGV04 Ab binding: binders of control antibody PGV04, counter-screen for PG9 antibody binder project, biochemical, TR-FRET, distinct HIV envelope site; TR-FRET PGV04 antibody-gp120 binding; inhibition, % at 6.7 µM; 95% of 1,500 active; shares compounds with PG9 binder; in the data active = inhibition above about 9.5%
Starred values were filed as active, the others as inactive; / = no result given. Shown are actives, neighbours in structure and some others; about 2.6% of the full set was active somewhere.

SMILES | PG9 binder | rCAG RNA binder | NR2E3 ag-1 | NR1D1 modulator | NR2E3 ag-2 | others
O=C1NC(=O)N(c2ccccc2F)C(=O)/C1=C/c1ccc(Sc2nc3ccccc3[nH]2)o1 | 4 | 46* | -1 | 4 | -3
O=C1CC(=O)N(c2cccc(Br)c2)C(=O)N1 | 1 | 16 | -3 | 4 | 7
NC(N)=Nc1ccc2[nH]c3c(c2c1)C[C@@]1(O)[C@H]2Cc4ccc(O)c5c4[C@@]1(CCN2CC1CC1)[C@H]3O5 | / | / | 1 | / | 1
CCN1C(=O)C(=C2C=C(C)N(Cc3ccco3)C(C)=C2)C(=O)N(CC)C1=S | 20* | 0 | 25* | 2 | -2 | NR2E3 ag confirm-1=14;PPARg-NCOR2 ctr=17;PG9 bind confirm=22*;PGV04 Ab binding=27*
COc1cc2nc(CN3CC=C(c4ccccc4)CC3)[nH]c(=O)c2cc1OC | -1 | -2 | 0 | 2 | 90* | NR2E3 ag confirm-2=99*;GAL4-VP16 luc=42
O=C(O)c1cccc2c1NC(C(=O)O)C1CC(Sc3ccccc3[N+](=O)[O-])C(Cl)C21 (centres undefined) | -10 | 100* | 7 | -33 | -31
C[C@](N)(CCP(=O)(O)O)C(=O)O | 0 | 3 | 3 | 3 | 7
O=C1NC(=O)N(CCc2ccc(F)cc2)C(=O)/C1=C/c1ccco1 | -2 | 74* | -3 | -19 | 8
C[C@H]1[C@H](O)[C@@H](C)/C=C/C=C/CC/C=C/C=C/C=C/C=C/C(OC2O[C@H](C)[C@@H](O)[C@H](N)[C@@H]2O)CC2O[C@](O)(CC(O)C(O)CCC(O)CC(O)CC(O)CC(=O)O[C@H]1C)CC(O)C2C(=O)O (some centres undefined) | / | / | / | -1 | /
CCC1CN1P(=O)(Oc1ccc(Cl)cc1)N1CC1CC (centres undefined) | 0 | 2 | / | 4 | 5
COC(=O)C1=C(c2ccc3ccccc3c2)C[C@@H]2CC[C@H]1N2C(=O)N1CCC(C)CC1 | / | / | 1 | / | -25
C=CC[C@]1(O)CCC2C3CCC4=CC(=O)CCC4=C3C=C[C@@]21C (some centres undefined) | / | / | / | -5 | /
Cn1cccc1/C=C1\C(=O)NC(=O)N(CCC2=CCCCC2)C1=O | -1 | 10 | / | -1 | 0
O=c1[nH]c(=S)[nH]c(O)c1N=Nc1ccc(SC(F)F)cc1 | -9 | 9 | -2 | 6 | -86
NC(Cc1cc(O)c(O)cc1O)C(=O)O (centres undefined) | / | / | 25* | / | / | NR2E3 ag confirm-1=38*;PPARg-NCOR2 ctr=2
NCC(O)c1cccc(O)c1 (centres undefined) | / | / | / | 3 | /
NC(N)=N/N=C/c1cn(-c2ccccc2)nc1-c1cccs1 | 0 | 36* | 5 | 3 | -16
N#CC(C#N)=NNc1ccc(-n2ccc(C(F)(F)F)n2)cc1 | 0 | 32 | 2 | -8 | 96* | NR2E3 ag confirm-2=18;GAL4-VP16 luc=68
Cc1cc(O)c2c(c1)C(=O)C13C(=C2O)C(=O)[C@H]2[C@@H](O)[C@@H]1[C@H]1[C@H](O)[C@@H]3C(=O)C3=C(O)c4c(O)cc(C)cc4C(=O)C312 (some centres undefined) | / | / | 1 | / | 102*
C[C@]12CC[C@H](O)C[C@H]1CC[C@@H]1[C@@H]2CC[C@]2(C)C(=O)CC[C@@H]12 | -2 | -3 | / | 4 | -32
COc1cc2c(cc1OC)C1C(=O)c3ccc4c(c3OC1CO2)CC(C(C)C)O4 (centres undefined) | 1 | 4 | / | 8 | 102* | NR2E3 ag confirm-2=96*;GAL4-VP16 luc=94*
Cc1nn(CC(C)C)c(Cl)c1C(=O)NC1CCCCC1 | 0 | -10 | / | -3 | -29
COC(=O)C1C(c2ccc(F)cc2)CC2CCC1N2C (centres undefined) | 1 | 1 | / | -2 | /
C[CH2][Hg][S]c1ccccc1C(=O)O | -3 | 0 | 4 | -4 | 93*
COc1cc2c(cc1OC)[C@@H]1C(=O)c3ccc4c(c3O[C@@H]1CO2)C[C@H](C(C)C)O4 | -1 | -4 | 0 | -1 | 96* | NR2E3 ag confirm-2=100*;GAL4-VP16 luc=93*
SMILES | PG9 binder | rCAG RNA binder | NR2E3 ag-1 | NR1D1 modulator | NR2E3 ag-2 | others
S=C=Nc1cccc(C2(N3CCCCC3)CCCCC2)c1 | -1 | 15 | 0 | 5 | -12
Oc1c(Cl)c(Cl)c(Cl)c(Cl)c1Cl | 0 | 9 | -3 | 7 | 98* | NR2E3 ag confirm-2=99*;GAL4-VP16 luc=92*
CN1CCCC1c1ccc(=O)[nH]c1 (centres undefined) | 0 | 2 | / | 1 | -17
CC[C@@H](O)C[C@H]1CCC[C@@]2(C[C@@H]3OC(=O)/C=C/[C@@](C)(O)[C@@H](O)[C@H](C)[C@@H](O)[C@H](OC4CCC(N(C)C)C(C)O4)[C@@H](O)[C@](C)(O)CCCCC/C=C/[C@@H]4CC(C)(C)O[C@@]4(O)C[C@H](O2)[C@H]3C)O1 (some centres undefined) | -3 | 5 | / | -6 | 89* | NR2E3 ag confirm-2=97*;GAL4-VP16 luc=87*
CCn1nc(-c2cccs2)nc2c(=O)n(C)c(=O)nc1-2 | / | / | / | / | 106*
O=C(N/N=C/c1c(O)n(Cc2ccccc2)c(=O)[nH]c1=O)c1ccccc1O | -3 | 81* | -3 | 1 | -57
CCN1/C(=C\C=C\C2=[N+](CC)c3ccccc3C2(C)C)C(C)(C)c2ccccc21 | / | / | 7 | / | 104*
